According to publication PMC4593509 (Medicinal chemistry research : an international journal for …, 2015):
pIC50: −log10 of the molar value. In brackets after ≈: the same amount, converted by molar mass. Like-named read-outs stand apart in the source and are kept apart here.

What was measured:
[1] = system: NCI-H460; assay: MTT assay, cell viability after 72 h; type: cell-based, human; settings: read-out: IC50 (at day 3)
Summary of the method: (§1)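 Cells were kept in RPMI-1640 with 10% FBS at 37 °C and 5% CO₂, grown to confluency, seeded at 5,000–7,000 per well, and incubated 24 h. Medium was replaced with medium holding test compound, diluted from a 1% DMSO/water suspension, in six replicates each in triplicate. After 72 h, MTT in PBS was added for 4 h. Medium was then removed, formazan dissolved in DMSO, and OD read at 540 nm.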

[2] = system: NCI-H1975; assay: MTT assay, cell viability after 72 h; type: cell-based, human; settings: read-out: IC50 (at day 3)
Summary of the method: as §1

[3] = system: HCC827; assay: MTT assay, cell viability after 72 h; type: cell-based, human; settings: read-out: IC50 (at day 3)
Summary of the method: as §1

[4] = Water solubility from a filtered saturated solution, by weight; type: physicochemical; settings: for solubility: thermodynamic from solid
[5] = system: NSCLC cell lines NCI-H460, NCI-H1975, and HCC827; assay: MTT assay, values stated for the whole panel of NSCLC cell lines; type: cell-based, human; settings: for pIC50: Homo sapiens, 72 h, read-out: IC50 values against the panel of cancer cell lines
Summary of the method: as §1

[6] = system: NCI-H460 cell line; assay: Annexin V; type: cell-based, human; settings: H460 cells
Summary of the method: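 NCI-H460 cells were seeded at 1×10^5 per well and left to adhere overnight. Test compound or cisplatin (40 µM) was diluted into medium from a 1% DMSO/water solution, and untreated controls got fresh medium, with 2 wells per treatment. After exposure, cells were washed twice in cold PBS and stained with FITC-Annexin V and PI in 1× binding buffer for 15 min at room temperature in the dark. Imaging used fluorescence microscopy at 10× and 20×.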

[7] = system: PARP and caspase-3 in NCI-H460 cells; assay: Western blotting of apoptotic proteins caspase-3 and PARP; type: cell-based, human; settings: 5 μM
Summary of the method: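 Confluent NCI-H460 cells, seeded at 1×10^5 per well in RPMI-1640 with 10% FBS and 1% pen-strep, were serum-starved 24 h, then treated. Cells were lysed in ice-cold Tris pH 7.5/Triton X-100 buffer with protease/phosphatase inhibitors. Equal lysate amounts were run on 4–12% SDS-PAGE and moved to PVDF, then probed with PARP, caspase-3 and GAPDH antibodies (1:1,000, 4 °C overnight) and HRP anti-rabbit (1:5,000). Detection was by ECL, with GAPDH reprobe for normalization and cisplatin lysates as control.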

[8] = treatment 6 h, IC23 and cisplatin at 40 μM

Row | Compound | pIC50 ([1]; Homo sapiens, NCI-H460, 72 h) | pIC50 ([2]; Homo sapiens, NCI-H1975, 72 h) | pIC50 ([3]; Homo sapiens, HCC827, 72 h) | solubility ([4]; water) [µg/mL] | pIC50 [5] | also measured
1 | CCn1c[n+](Cc2ccc3ccccc3c2)c(Cl)c1Cl.[Br-] [Compound 1, 4,5-dichloro-1-ethyl-3-(naphthalen-2-ylmethyl)-imidazolium bromide] | 4.59 | < 4.52 | < 4.52 | 13500 | ≤ 4.72 | 
2 | CCCn1c[n+](Cc2ccc3ccccc3c2)c(Cl)c1Cl.[Br-] [Compound 2, 4,5-dichloro-3-(naphthalen-2-ylmethyl)-1-propylimidazolium bromide] | 4.72 | 4.66 | < 4.52 | 5200 | ≤ 4.72 | 
3 | CC(C)n1c[n+](Cc2ccc3ccccc3c2)c(Cl)c1Cl.[Br-] [Compound 3, 4,5-dichloro-1-isopropyl-3-(naphthalen-2-ylmethyl)imidazolium bromide] | < 4.52 | 4.70 | < 4.52 | 10800 | ≤ 4.72 | 
4 | CCCCn1c[n+](Cc2ccc3ccccc3c2)c(Cl)c1Cl.[Br-] [Compound 4, 1-butyl-4,5-dichloro-3-(naphthalen-2-ylmethyl)-imidazolium bromide] | 4.89 | 5.00 | 4.92 | 5700 |  | 
5 | CCCCCn1c[n+](Cc2ccc3ccccc3c2)c(Cl)c1Cl.[Br-] [Compound 5, 4,5-dichloro-3-(naphthalen-2-ylmethyl)-1-pentylimidazolium bromide] | 5.00 | 4.92 | 4.92 | 3100 | 4.92 to 5.00 | 
6 | CCCCCCn1c[n+](Cc2ccc3ccccc3c2)c(Cl)c1Cl.[Br-] [Compound 6, 4,5-dichloro-1-hexyl-3-(naphthalen-2-ylmethyl)-imidazolium bromide] | 5.30 | 5.30 | 5.10 | 1400 | ≥ 5.00 | 
7 | CCCCCCCn1c[n+](Cc2ccc3ccccc3c2)c(Cl)c1Cl [Compound 7, 4,5-dichloro-1-heptyl-3-(naphthalen-2-ylmethyl)-imidazolium bromide] | 5.22 | 5.40 | 5.22 |  | ≥ 5.00 | 
8 | CCCCCCCCCn1c[n+](Cc2ccc3ccccc3c2)c(Cl)c1Cl.[Br-] [Compound 8, 4,5-dichloro-3-(naphthalen-2-ylmethyl)-1-nonylimidazolium bromide] | 5.00 | 5.52 | 5.52 | 300 | ≥ 5.00 | 
9 | CCCCCCCCCCCCn1c[n+](Cc2ccc3ccccc3c2)c(Cl)c1Cl [Compound 9, 4,5-dichloro-1-dodecyl-3-(naphthalen-2-ylmethyl)-imidazolium bromide] | 5.30 | 5.40 |  |  | ≥ 5.00 | 
10 | Clc1c(Cl)[n+](Cc2ccccc2)cn1Cc1ccccc1 [Compound 10, 1,3-dibenzyl-4,5-dichloroimidazolium bromide] | < 4.52 | < 4.52 | < 4.52 |  |  | 
11 | Clc1c(Cl)[n+](Cc2ccc3ccccc3c2)cn1Cc1ccccc1 [Compound 11, 1-benzyl-4,5-dichloro-3-(naphthalen-2-ylmethyl)-imidazolium bromide] | 4.82 | 4.92 | 4.82 |  | 4.82 to 4.92 | 
12 | [Br-].c1ccc2cc(Cn3cc[n+](Cc4ccc5ccccc5c4)c3)ccc2c1 [Compound 12, 1,3-bis(naphthalen-2-ylmethyl)imidazolium bromide] | 5.40 | 5.22 | 5.05 |  |  | stage of apoptosis (Annexin V / PI) [6, 8]: early stages of apoptosis
13 | c1ccc2cc(Cn3c[n+](Cc4ccc5ccccc5c4)c4ccccc43)ccc2c1 [Compound 13, 1,3-bis(naphthalen-2-ylmethyl)benzimidazolium bromide] | 5.52 | 5.40 | 5.30 |  |  | 
14 | Cn1c(=O)c2c(ncn2Cc2ccc3ccccc3c2)n(C)c1=O [Compound 14, 1,3-dimethyl-7-(naphthalen-2-ylmethyl)xanthine] | 5.10 | 4.92 | 4.55 | 800 (≈ 2500 µM) |  | 
15 | Cn1c(=O)c2c(n(C)c[n+]2Cc2ccc3ccccc3c2)n(C)c1=O.[I-] [Compound 15, 1,3,9-trimethyl-7-(naphthalen-2-ylmethyl)xanthinium iodide] |  |  |  |  |  | pIC50 ([1]; NCI-H460, 72 h exposure, MTT): < 4.52; pIC50 ([2]; NCI-H1975, 72 h exposure, MTT): < 4.52; pIC50 ([3]; HCC827, 72 h exposure, MTT): < 4.52; H2O solubility ([4]; water, saturated solution stirred for several hours, filtered): 2.6 mg/mL; anti-tumor activity against the three cell lines ([5]; NCI-H460, NCI-H1975, HCC827, result in words): no observable anti-tumor activity
16 | Clc1ncn(CCc2cccc3ccccc23)c1Cl [Compound 16, 4,5-dichloro-1-(2-(naphthalen-1-yl)ethyl)-imidazole] |  |  |  |  |  | pIC50 ([1]; NCI-H460, 72 h exposure, MTT): < 4.52; pIC50 ([2]; NCI-H1975, 72 h exposure, MTT): < 4.52; pIC50 ([3]; HCC827, 72 h exposure, MTT): < 4.52
17 | Clc1c(Cl)[n+](Cc2ccc3ccccc3c2)cn1Cc1ccc2ccccc2c1.[Br-] [IC23, 4,5-dichloro-1,3-bis (naphthalen-2-ylmethyl)imidazolium bromide] | 5.30 | 5.22 | 5.10 | < 100 |  | stage of apoptosis (Annexin V / PI) ([6]; treatment 1 h, IC23 at 40 μM): early stage of apoptosis; stage of apoptosis (Annexin V / PI) ([6]; treatment 3 h, IC23 at 40 μM): latestage apoptotic cells; stage of apoptosis (Annexin V / PI) [6, 8]: end stage of apoptosis; PARP cleavage ([7]; H460 cell lysates, 12 h): presence of cleaved PARP; levels of procaspase-3 ([7]; H460 cell lysates, 12 h): substantial reduction; PARP-1 and procaspase-3 cleavage ([7]; H460 cells, 1 h): little PARP-1 and procaspase-3 cleavage
18 | N.N.[Cl][Pt][Cl] [cisplatin, reference compound] |  |  |  |  |  | pIC50 ([1]; NCI-H460, 72 h exposure, MTT): 5.52; pIC50 ([2]; NCI-H1975, 72 h exposure, MTT): 5.00; pIC50 ([3]; HCC827, 72 h exposure, MTT): 5.40; stage of apoptosis (Annexin V / PI) [6, 8]: early-stage apoptosis; PARP-1 cleavage and amount of procaspase-3 ([7]; H460 cells, 36 h): both PARP-1 cleavage and a reduced amount of procaspase-3

Second part, led by results:

Row | pIC50 ([1]; Homo sapiens, NCI-H460, 72 h) | pIC50 ([2]; Homo sapiens, NCI-H1975, 72 h) | pIC50 ([3]; Homo sapiens, HCC827, 72 h) | solubility ([4]; water) [µg/mL] | pIC50 [5] | Compound | also measured
19 | 5.10 | 5.10 | 4.96 | 400 |  | Clc1c(Cl)[n+](CCc2cccc3ccccc23)cn1CCc1cccc2ccccc12.[Br-] [Compound 17, 4,5-dichloro-1,3-bis(2-(naphthalen-1-yl)ethyl)-imidazolium bromide] | 
20 | 5.30 | 5.22 | 5.15 | 100 |  | Clc1c(Cl)[n+](Cc2ccc3ccccc3c2)cn1CCc1cccc2ccccc12.[Br-] [Compound 18, 4,5-dichloro-1-(2-(naphthalen-1-yl)ethyl)-3-(naphthalen-2-ylmethyl)-imidazolium bromide] | water solubility compared to IC23 ([4]; result in words): did not show a significant increase
21 | 4.92 | 4.85 | < 4.52 |  |  | Clc1c(Cl)[n+](Cc2ccccc2)cn1CCc1cccc2ccccc12 [Compound 19, 3-benzyl-4,5-dichloro-1-(2-(naphthalen-1-yl)ethyl)-imidazolium bromide] | 
22 | < 4.52 | < 4.52 | < 4.52 |  |  | Clc1ncn(CCc2ccc3ccccc3c2)c1Cl [Compound 20, 4,5-dichloro-1-(2-(naphthalen-2-yl)ethyl)-imidazole] | 
23 | 5.10 | 5.10 | 5.10 |  |  | Clc1c(Cl)[n+](CCc2ccc3ccccc3c2)cn1CCc1ccc2ccccc2c1 [Compound 21, 4,5-Dichloro-1,3-bis(2-(naphthalen-2-yl)ethyl)-imidazolium bromide] | 
24 | 5.40 | 5.15 | 5.05 |  |  | Clc1c(Cl)[n+](Cc2ccc3ccccc3c2)cn1CCc1ccc2ccccc2c1 [Compound 22, 4,5-dichloro-1-(2-(naphthalen-2-yl)ethyl)-3-(naphthalen-2-ylmethyl)-imidazolium bromide] | 
25 | 5.00 | 5.30 | 5.05 | 900 |  | Clc1c(Cl)[n+](Cc2ccc3ccccc3n2)cn1Cc1ccc2ccccc2c1.[Br-] [Compound 23, 4,5-dichloro-1-(naphthalen-2-ylmethyl)-3-(quinolin-2-ylmethyl)imidazolium bromide] | increase in aqueous solubility from IC23 ([4]; relative to IC23): ≥ 10 fold
